According to ChEMBL document CHEMBL1212911, “Identification of potent and selective amidobipyridyl inhibitors of protein kinase D” (J Med Chem, 2010):

What was measured:
[1] = target: T1, Serine/threonine-protein kinase D2 (Homo sapiens, UniProt Q9BZL6); assay: Inhibition of PKD2 by TR-FRET assay
T1 sequence (Q9BZL6 whole entry): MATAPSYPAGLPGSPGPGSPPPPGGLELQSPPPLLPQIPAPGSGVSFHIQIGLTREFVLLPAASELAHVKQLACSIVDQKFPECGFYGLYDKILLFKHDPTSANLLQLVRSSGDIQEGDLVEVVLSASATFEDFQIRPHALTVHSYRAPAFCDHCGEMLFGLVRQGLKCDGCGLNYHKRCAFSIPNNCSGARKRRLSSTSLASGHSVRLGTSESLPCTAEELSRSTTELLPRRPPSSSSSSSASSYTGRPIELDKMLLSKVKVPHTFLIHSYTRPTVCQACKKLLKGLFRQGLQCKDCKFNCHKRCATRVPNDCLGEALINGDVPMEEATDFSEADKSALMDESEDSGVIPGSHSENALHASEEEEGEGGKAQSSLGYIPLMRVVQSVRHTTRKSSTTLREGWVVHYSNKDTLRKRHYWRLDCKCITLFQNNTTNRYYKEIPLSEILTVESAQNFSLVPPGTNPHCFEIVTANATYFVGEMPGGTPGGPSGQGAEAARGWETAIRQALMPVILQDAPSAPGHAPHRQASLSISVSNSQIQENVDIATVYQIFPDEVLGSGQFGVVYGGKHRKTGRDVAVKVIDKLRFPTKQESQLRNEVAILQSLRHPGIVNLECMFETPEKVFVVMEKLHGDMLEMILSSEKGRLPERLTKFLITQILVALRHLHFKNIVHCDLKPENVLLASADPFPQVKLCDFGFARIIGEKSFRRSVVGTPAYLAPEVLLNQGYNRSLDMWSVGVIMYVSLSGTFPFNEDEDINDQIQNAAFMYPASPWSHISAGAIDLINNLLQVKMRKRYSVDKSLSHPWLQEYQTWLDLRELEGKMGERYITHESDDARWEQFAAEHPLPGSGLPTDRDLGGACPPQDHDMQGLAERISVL

[2] = target: T2, Serine/threonine-protein kinase D1 (Homo sapiens, UniProt Q15139); assay: Inhibition of PKD1 assessed as inhibition of HDAC5 neuclear export
T2 sequence (Q15139 whole entry): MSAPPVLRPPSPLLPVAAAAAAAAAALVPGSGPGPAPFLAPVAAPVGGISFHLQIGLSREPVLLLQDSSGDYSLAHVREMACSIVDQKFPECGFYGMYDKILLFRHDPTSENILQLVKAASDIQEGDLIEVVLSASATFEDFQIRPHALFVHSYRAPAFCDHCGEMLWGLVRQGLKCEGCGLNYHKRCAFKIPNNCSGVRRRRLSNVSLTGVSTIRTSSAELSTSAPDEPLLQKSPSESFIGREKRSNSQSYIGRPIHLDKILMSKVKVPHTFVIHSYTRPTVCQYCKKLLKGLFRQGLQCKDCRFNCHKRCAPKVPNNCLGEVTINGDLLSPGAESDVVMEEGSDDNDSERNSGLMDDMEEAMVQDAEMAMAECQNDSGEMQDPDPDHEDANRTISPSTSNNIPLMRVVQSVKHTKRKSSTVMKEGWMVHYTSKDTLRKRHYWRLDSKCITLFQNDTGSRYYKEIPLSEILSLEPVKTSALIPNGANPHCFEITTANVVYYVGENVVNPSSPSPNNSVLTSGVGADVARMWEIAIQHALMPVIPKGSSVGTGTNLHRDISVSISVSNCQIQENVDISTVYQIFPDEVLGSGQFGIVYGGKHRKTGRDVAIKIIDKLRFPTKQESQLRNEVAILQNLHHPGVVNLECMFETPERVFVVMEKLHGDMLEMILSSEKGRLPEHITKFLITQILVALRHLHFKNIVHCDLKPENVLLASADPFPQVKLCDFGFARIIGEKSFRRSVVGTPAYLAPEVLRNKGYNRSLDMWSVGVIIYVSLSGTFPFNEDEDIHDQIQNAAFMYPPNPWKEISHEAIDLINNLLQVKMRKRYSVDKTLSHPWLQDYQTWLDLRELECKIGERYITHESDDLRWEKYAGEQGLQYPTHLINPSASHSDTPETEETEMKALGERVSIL
Method in brief: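 Neonatal rat ventricular myocytes infected with adenovirus encoding GFP-HDAC5 and plated on gelatin-coated wells. Cells exposed to compound and stimulated with PGF2α for 2 h, then fixed. Cytoplasmic versus nuclear GFP intensity quantified by high-content imaging.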

Caco-2 = assay: Ratio of permeability from basolateral to apical side to apical to basolateral side in human Caco-2 cells; format: ADME, cell-based
[3] = target: T2, Serine/threonine-protein kinase D1; assay: Inhibition of PKD1 by TR-FRET assay
Method in brief: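 Full-length wild-type PKD1 expressed and purified from Sf9 cells, 0.2 μg/mL, in 35 mM Tris-HCl pH 7.5, 5 mM MgCl2, 0.02% Tween-20, 20 μM ATP, 1 mM DTT. Reaction started with 2 μM biotinylated syntide-2 and run 50 min at room temperature. Stopped with EDTA plus europium anti-rabbit IgG, anti-phospho-syntide-2 antibody and streptavidin-APC. LANCE TR-FRET 665/615 ratio read after 1 h. 11-point curves in triplicate gave IC50.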

[4] = AUC (0 to 8 hrs) in Sprague-Dawley rat at 5 mg/kg, po; format: ADME, organism-based; design: time < 8 hr, dose 5 mg/kg, route oral; conditions: plasma
[5] = target: T3, Calcium/calmodulin-dependent protein kinase type IV (Homo sapiens) (UniProt Q16566); assay: Inhibition of human CaMK4; conditions: concentration not given here
T3 sequence (whole entry): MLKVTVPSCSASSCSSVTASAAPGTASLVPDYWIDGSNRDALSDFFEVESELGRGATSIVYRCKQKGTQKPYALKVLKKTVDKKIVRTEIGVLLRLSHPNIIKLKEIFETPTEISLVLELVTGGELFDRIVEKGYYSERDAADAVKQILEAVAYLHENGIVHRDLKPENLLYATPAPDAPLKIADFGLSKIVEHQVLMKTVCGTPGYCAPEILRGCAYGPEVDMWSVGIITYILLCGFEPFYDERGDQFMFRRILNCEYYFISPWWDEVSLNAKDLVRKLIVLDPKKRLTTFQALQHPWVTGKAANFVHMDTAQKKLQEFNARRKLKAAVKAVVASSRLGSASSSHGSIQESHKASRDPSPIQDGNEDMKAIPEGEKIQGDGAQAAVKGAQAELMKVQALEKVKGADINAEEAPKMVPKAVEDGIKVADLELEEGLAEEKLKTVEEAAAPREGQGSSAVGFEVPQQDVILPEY
Method in brief: (§1)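 Selectivity screen run externally (Invitrogen SelectScreen). Percent inhibition measured at 1 μM compound, mean of 2 measurements.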

[6] = target: Serine/threonine-protein kinase MARK1 (Homo sapiens) (UniProt Q9P0L2); assay: Inhibition of human MARK1; conditions: concentration not given here; method in brief: as §1
[7] = target: Protein kinase C delta type (Homo sapiens) (UniProt Q05655); assay: Inhibition of human PKCdelta; conditions: concentration not given here; method in brief: as §1
[8] = Half life in rats after 2 mg/kg intravenous dose; format: ADME, organism-based; design: dose 2 mg/kg, route intravenous; conditions: Sprague-Dawley, rat, in vivo
Method in brief: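 Rats dosed iv 2 mg/kg (n = 2) or po 5 mg/kg (n = 3) in 10% NMP, 10% Cremophor, 80% pH 4.63 buffer. PK parameters derived from iv dosing, reported as mean ± SD.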

[9] = target: G protein-coupled receptor kinase 5 (Homo sapiens) (UniProt P34947); assay: Inhibition of human GRK5; conditions: concentration not given here; method in brief: as §1
[10] = target: Calcium/calmodulin-dependent protein kinase type 1D (Homo sapiens) (UniProt Q8IU85); assay: Inhibition of CaMK1delta; conditions: concentration not given here; method in brief: as §1
[11] = target: Serine/threonine-protein kinase MARK2 (Homo sapiens) (UniProt Q7KZI7); assay: Inhibition of human MARK2; conditions: concentration not given here; method in brief: as §1
[12] = target: T4, Protein kinase C epsilon type (Homo sapiens) (UniProt Q02156); assay: Inhibition of PKCepsilon; conditions: concentration not given here
T4 sequence (whole entry): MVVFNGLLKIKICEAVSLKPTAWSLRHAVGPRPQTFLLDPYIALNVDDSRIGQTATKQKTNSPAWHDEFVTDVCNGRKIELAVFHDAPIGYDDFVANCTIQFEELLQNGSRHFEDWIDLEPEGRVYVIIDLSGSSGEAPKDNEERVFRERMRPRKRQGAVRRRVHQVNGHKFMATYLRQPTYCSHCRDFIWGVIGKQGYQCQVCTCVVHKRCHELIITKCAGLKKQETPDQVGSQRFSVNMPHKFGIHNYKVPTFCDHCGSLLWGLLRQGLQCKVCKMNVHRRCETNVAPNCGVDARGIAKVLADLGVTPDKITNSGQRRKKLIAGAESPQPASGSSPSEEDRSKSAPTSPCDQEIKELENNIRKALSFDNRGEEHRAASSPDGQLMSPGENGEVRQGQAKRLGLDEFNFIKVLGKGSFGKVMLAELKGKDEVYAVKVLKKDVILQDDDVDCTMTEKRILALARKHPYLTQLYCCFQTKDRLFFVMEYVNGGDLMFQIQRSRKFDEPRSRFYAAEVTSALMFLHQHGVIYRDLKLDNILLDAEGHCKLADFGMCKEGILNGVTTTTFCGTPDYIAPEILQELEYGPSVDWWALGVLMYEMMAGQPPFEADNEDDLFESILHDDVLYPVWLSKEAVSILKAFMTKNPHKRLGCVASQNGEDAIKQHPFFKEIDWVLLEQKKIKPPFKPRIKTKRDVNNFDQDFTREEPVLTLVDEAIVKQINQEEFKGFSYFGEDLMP

[13] = target: Calcium/calmodulin-dependent protein kinase type II subunit delta (Homo sapiens) (UniProt Q13557); assay: Inhibition of human CaMK2delta; conditions: concentration not given here; method in brief: as §1
Sequence of Calcium/calmodulin-dependent protein kinase type II subunit delta (Homo sapiens) (Q13557 whole entry): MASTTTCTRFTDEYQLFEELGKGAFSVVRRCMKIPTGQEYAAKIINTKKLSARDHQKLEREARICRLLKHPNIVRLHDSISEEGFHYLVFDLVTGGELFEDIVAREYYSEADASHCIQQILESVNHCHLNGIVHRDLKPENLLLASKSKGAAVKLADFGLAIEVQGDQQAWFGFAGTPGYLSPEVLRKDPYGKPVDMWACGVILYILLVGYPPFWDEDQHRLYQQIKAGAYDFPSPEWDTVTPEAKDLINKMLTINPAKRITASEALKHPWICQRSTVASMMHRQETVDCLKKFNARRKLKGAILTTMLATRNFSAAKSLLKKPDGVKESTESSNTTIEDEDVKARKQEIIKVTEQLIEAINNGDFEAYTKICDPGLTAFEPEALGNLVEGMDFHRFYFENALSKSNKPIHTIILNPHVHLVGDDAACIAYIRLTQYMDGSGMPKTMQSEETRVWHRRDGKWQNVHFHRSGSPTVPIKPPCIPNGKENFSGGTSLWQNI

Sequence of Serine/threonine-protein kinase MARK2 (Homo sapiens) (Q7KZI7 whole entry): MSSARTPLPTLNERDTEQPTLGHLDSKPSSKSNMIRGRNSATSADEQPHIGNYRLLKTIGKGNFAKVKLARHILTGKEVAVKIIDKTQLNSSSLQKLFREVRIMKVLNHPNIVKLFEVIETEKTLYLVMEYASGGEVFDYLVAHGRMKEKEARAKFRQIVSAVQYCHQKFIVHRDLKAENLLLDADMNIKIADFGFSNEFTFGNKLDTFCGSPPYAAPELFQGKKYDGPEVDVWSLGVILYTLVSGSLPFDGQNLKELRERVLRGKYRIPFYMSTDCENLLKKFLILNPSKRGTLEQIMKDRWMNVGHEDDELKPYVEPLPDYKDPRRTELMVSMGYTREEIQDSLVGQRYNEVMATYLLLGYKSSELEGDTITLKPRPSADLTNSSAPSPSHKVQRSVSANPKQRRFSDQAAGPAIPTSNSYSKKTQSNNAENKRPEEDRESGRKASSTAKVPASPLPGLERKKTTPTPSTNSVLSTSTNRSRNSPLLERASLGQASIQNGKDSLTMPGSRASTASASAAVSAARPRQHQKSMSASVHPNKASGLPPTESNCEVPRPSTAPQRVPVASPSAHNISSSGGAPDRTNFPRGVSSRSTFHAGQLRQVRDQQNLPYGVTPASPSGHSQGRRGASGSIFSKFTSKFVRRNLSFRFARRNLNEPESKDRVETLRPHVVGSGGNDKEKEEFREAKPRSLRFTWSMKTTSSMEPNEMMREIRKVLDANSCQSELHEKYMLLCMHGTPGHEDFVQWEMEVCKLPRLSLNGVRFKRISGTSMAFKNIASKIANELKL
Sequence of Protein kinase C delta type (Homo sapiens) (Q05655 whole entry, looked up): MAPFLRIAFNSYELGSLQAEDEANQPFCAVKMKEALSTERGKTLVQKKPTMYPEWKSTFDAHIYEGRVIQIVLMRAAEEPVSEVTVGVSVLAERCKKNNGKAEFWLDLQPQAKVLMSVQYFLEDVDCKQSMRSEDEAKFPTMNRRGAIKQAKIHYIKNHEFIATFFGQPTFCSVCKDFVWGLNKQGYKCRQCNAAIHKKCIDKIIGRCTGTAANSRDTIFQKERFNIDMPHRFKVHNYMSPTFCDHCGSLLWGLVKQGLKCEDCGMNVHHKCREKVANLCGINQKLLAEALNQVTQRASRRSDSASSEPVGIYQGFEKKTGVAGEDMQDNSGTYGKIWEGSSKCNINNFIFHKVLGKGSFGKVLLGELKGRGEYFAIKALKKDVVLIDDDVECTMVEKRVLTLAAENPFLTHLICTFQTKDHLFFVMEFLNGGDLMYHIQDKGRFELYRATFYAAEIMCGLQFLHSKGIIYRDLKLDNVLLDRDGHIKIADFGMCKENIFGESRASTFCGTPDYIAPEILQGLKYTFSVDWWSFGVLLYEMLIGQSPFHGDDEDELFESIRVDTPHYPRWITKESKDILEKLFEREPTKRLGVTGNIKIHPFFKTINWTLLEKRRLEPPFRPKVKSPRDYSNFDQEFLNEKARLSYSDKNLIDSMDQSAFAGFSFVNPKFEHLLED
Sequence of Serine/threonine-protein kinase MARK1 (Homo sapiens) (Q9P0L2 whole entry, looked up): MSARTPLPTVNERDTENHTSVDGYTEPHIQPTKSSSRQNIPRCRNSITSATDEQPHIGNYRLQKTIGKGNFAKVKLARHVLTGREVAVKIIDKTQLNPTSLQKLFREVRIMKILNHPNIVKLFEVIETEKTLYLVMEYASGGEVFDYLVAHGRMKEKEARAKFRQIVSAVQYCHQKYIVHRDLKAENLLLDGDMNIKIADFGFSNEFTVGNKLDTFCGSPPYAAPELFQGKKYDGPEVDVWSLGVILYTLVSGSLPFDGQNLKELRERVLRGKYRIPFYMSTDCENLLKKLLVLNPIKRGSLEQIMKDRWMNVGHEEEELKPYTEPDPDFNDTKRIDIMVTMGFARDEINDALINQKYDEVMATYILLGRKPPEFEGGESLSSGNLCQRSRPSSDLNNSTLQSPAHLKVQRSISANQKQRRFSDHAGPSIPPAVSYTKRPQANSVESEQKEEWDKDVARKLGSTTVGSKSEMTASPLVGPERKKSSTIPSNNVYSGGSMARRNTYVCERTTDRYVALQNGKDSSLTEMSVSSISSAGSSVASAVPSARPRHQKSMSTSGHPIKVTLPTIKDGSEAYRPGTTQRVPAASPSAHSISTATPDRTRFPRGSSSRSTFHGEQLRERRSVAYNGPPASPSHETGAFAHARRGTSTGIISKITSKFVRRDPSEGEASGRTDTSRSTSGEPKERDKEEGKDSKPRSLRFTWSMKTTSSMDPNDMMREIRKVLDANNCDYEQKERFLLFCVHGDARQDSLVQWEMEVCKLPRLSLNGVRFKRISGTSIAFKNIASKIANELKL
Sequence of G protein-coupled receptor kinase 5 (Homo sapiens) (P34947 whole entry, looked up): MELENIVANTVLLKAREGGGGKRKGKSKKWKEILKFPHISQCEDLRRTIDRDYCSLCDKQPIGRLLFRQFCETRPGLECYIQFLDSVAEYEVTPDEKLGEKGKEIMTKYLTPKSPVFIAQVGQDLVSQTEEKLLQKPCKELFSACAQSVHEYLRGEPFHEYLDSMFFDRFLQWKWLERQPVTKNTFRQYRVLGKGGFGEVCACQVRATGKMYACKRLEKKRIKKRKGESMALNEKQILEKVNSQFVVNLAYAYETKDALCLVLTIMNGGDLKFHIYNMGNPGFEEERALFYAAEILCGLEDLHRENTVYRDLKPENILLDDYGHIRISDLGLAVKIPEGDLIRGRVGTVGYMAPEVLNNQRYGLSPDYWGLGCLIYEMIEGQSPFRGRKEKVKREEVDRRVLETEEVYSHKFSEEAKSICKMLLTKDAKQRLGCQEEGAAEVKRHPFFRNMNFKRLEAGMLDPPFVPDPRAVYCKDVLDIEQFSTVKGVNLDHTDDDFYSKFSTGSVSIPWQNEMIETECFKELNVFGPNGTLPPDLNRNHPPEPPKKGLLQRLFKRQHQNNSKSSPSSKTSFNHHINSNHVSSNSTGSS
Sequence of Calcium/calmodulin-dependent protein kinase type 1D (Homo sapiens) (Q8IU85 whole entry, looked up): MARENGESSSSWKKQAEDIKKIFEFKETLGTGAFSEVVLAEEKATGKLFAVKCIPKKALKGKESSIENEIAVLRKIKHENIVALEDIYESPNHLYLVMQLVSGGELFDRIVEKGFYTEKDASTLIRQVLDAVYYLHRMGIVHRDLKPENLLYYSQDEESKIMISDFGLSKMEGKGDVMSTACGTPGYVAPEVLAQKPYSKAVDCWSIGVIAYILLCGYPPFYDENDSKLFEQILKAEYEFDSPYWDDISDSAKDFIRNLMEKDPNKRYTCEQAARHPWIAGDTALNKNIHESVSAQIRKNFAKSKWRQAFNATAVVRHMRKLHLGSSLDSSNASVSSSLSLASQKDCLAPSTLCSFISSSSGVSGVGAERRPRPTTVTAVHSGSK

Row | IC50 [1] [nM] | EC50 [2] [nM] | Ratio (Caco-2) | IC50 [3] [nM] | AUC(0-t) at 8 h [4] [µM·h] | inhibition [5] [%] | inhibition [6] [%] | inhibition [7] [%] | half-life [8] [h] | inhibition [9] [%] | inhibition [10] [%] | inhibition [11] [%] | inhibition [12] [%] | inhibition [13] [%] | SMILES
1 | 130 | 66 | 0.44 | 18 | – | – | – | – | – | – | – | – | – | – | N#Cc1cc(-c2ccnc(NC3CCCCC3)c2)nc(N2CCNCC2)c1
2 | – | – | – | – | 0.19 | 1 | 82 | 51 | 5.2 | 5 | 11 | 83 | 34 | 80 | c1cc2c(N3CCNCC3)nc(-c3ccnc(NC4CCCCC4)c3)cc2cn1
